Measured values taken from ChEMBL document CHEMBL1649383, “Mode of action of epoxyphomalins A and B and characterization of related metabolites from the marine-derived fungus Paraconiothyrium sp” (J Nat Prod, 2010).
In brackets after ≈: the same amount, converted by molar mass.

Assays:
[1] = Cytotoxicity against human CNXF 498NL cells; assay type: functional, cell-based
In short: (§1)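 Monolayer cell survival and proliferation assay, run within a panel of 36 human tumor cell lines; IC50 determined per cell line.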

[2] = Cytotoxicity against human LXFA 526L cells; assay type: functional, cell-based
In short: (§2)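 Monolayer cell survival and proliferation assay run across a panel of 36 human tumour cell lines; IC50 values determined.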

[3] = Cytotoxicity against human LXFL 529L cells; assay type: functional, cell-based; in short: as §2
[4] = tested on: NCI-H460; assay: Cytotoxicity against human H460 cells; assay type: functional, cell-based; in short: as §1
[5] = Cytotoxicity against human PAXF 1657L cells; assay type: functional, cell-based
In short: (§3)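 Monolayer cell survival and proliferation assay run across a panel of 36 human tumor cell lines, with IC50 determined from the resulting growth data.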

[6] = Cytotoxicity against human RXF 393NL cells; assay type: functional, cell-based; in short: as §3
[7] = Cytotoxicity against human RXF 486L cells; assay type: functional, cell-based; in short: as §3
[8] = tested on: T-24; assay: Cytotoxicity against human T24 cells at 0.001 ug/ml relative to control; assay type: functional
[9] = Cytotoxicity against human MEXF 276L cells at 0.001 ug/ml relative to control; assay type: functional, MEXF276L
[10] = Cytotoxicity against human MEXF 394NL cells at 0.001 ug/ml relative to control; assay type: functional
[11] = Cytotoxicity against human OVXF 1619L cells at 0.001 ug/ml relative to control; assay type: functional
[12] = Cytotoxicity against human PAXF 1657L cells at 0.001 ug/ml relative to control; assay type: functional
[13] = Cytotoxicity against human PXF 1752L cells at 0.001 ug/ml relative to control; assay type: functional
[14] = Cytotoxicity against human RXF 1781L cells at 0.001 ug/ml relative to control; assay type: functional
[15] = Cytotoxicity against human RXF 393NL cells at 0.001 ug/ml relative to control; assay type: functional
[16] = Cytotoxicity against human RXF 486L cells at 0.001 ug/ml relative to control; assay type: functional
[17] = tested on: HCT-116; assay: Cytotoxicity against human HCT116 cells at 0.01 ug/ml relative to control; assay type: functional
[18] = tested on: HT-29; assay: Cytotoxicity against human HT-29 cells at 0.01 ug/ml relative to control; assay type: functional
[19] = Cytotoxicity against human MEXF 520L cells at 0.01 ug/ml relative to control; assay type: functional
[20] = Cytotoxicity against human OVXF 1619L cells at 0.01 ug/ml relative to control; assay type: functional
[21] = Cytotoxicity against human OVXF 899L cells at 0.01 ug/ml relative to control; assay type: functional
[22] = Cytotoxicity against human PAXF 1657L cells at 0.01 ug/ml relative to control; assay type: functional
[23] = tested on: DU-145; assay: Cytotoxicity against human DU145 cells at 0.01 ug/ml relative to control; assay type: functional
[24] = tested on: LNCaP; assay: Cytotoxicity against human LNCAP cells at 0.01 ug/ml relative to control; assay type: functional
[25] = Cytotoxicity against human PC3M cells at 0.01 ug/ml relative to control; assay type: functional, PC-3M
[26] = Cytotoxicity against human RXF 1781L cells at 0.01 ug/ml relative to control; assay type: functional
[27] = Cytotoxicity against human BXF 1218L cells at 0.1 ug/ml relative to control; assay type: functional
[28] = tested on: HCT-116; assay: Cytotoxicity against human HCT116 cells at 0.1 ug/ml relative to control; assay type: functional
[29] = Cytotoxicity against human LXFL 1121L cells at 0.1 ug/ml relative to control; assay type: functional
[30] = Cytotoxicity against human LXFA 526L cells at 0.1 ug/ml relative to control; assay type: functional
[31] = tested on: PANC-1; assay: Cytotoxicity against human PANC1 cells at 0.1 ug/ml relative to control; assay type: functional
[32] = Cytotoxicity against human RXF 486L cells at 0.1 ug/ml relative to control; assay type: functional
[33] = tested on: SF-268; assay: Cytotoxicity against human SF268 cells at 1 ug/ml relative to control; assay type: functional
[34] = tested on: HCT-116; assay: Cytotoxicity against human HCT116 cells at 1 ug/ml relative to control; assay type: functional
[35] = Cytotoxicity against human HNXF 536L cells at 1 ug/ml relative to control; assay type: functional
[36] = tested on: NCI-H460; assay: Cytotoxicity against human H460 cells at 1 ug/ml relative to control; assay type: functional
[37] = Cytotoxicity against human MEXF 276L cells at 1 ug/ml relative to control; assay type: functional, MEXF276L
[38] = Cytotoxicity against human MEXF 514L cells at 1 ug/ml relative to control; assay type: functional
[39] = Cytotoxicity against human OVXF 899L cells at 1 ug/ml relative to control; assay type: functional
[40] = tested on: OVCAR-3; assay: Cytotoxicity against human OVCAR3 cells at 1 ug/ml relative to control; assay type: functional
[41] = tested on: PANC-1; assay: Cytotoxicity against human PANC1 cells at 1 ug/ml relative to control; assay type: functional
[42] = tested on: DU-145; assay: Cytotoxicity against human DU145 cells at 1 ug/ml relative to control; assay type: functional
[43] = Cytotoxicity against human PC3M cells at 1 ug/ml relative to control; assay type: functional, PC-3M
[44] = Cytotoxicity against human PXF 1752L cells at 1 ug/ml relative to control; assay type: functional
[45] = tested on: T-24; assay: Cytotoxicity against human T24 cells at 10 ug/ml relative to control; assay type: functional
[46] = Cytotoxicity against human CNXF 498NL cells at 10 ug/ml relative to control; assay type: functional
[47] = tested on: SF-268; assay: Cytotoxicity against human SF268 cells at 10 ug/ml relative to control; assay type: functional
[48] = tested on: HCT-116; assay: Cytotoxicity against human HCT116 cells at 10 ug/ml relative to control; assay type: functional
[49] = tested on: HT-29; assay: Cytotoxicity against human HT-29 cells at 10 ug/ml relative to control; assay type: functional
[50] = Cytotoxicity against human HNXF 536L cells at 10 ug/ml relative to control; assay type: functional
[51] = Cytotoxicity against human LXFA 289L cells at 10 ug/ml relative to control; assay type: functional
[52] = Cytotoxicity against human LXFA 629L cells at 10 ug/ml relative to control; assay type: functional
[53] = Cytotoxicity against human MEXF 462NL cells at 10 ug/ml relative to control; assay type: functional
[54] = Cytotoxicity against human PAXF 1657L cells at 10 ug/ml relative to control; assay type: functional
[55] = tested on: DU-145; assay: Cytotoxicity against human DU145 cells at 10 ug/ml relative to control; assay type: functional
[56] = Cytotoxicity against human UXF 1138L cells at 10 ug/ml relative to control; assay type: functional

C=C1[C@@H](O)[C@H]2O[C@@]2(C[C@H]2C(C)=CC[C@H]3C(C)(C)CCC[C@]23C)[C@@H](O)[C@H]1O [EPOXYPHOLAMIN D]
IC50 [1]: 3.45 µM
IC70 [1]: 3.09 µg/mL (≈ 8.53 µM)
IC90 [1]: 7.63 µg/mL (≈ 21 µM)
IC50 [2]: 13.5 µM
IC70 [2]: 7.76 µg/mL (≈ 21.4 µM)
IC90 [2]: 12.3 µg/mL (≈ 33.9 µM)
IC50 [3]: 8.58 µM
IC70 [3]: 5.95 µg/mL (≈ 16.4 µM)
IC90 [3]: 11.4 µg/mL (≈ 31.4 µM)
IC50 [4]: 7.48 µM
IC70 [4]: 4.73 µg/mL (≈ 13 µM)
IC90 [4]: 8.23 µg/mL (≈ 22.7 µM)
IC50 [5]: 6.32 µM
IC70 [5]: 4.7 µg/mL (≈ 13 µM)
IC90 [5]: 9.65 µg/mL (≈ 26.6 µM)
IC50 [6]: 11.8 µM
IC70 [6]: 6.53 µg/mL (≈ 18 µM)
IC90 [6]: 10 µg/mL (≈ 27.6 µM)
IC50 [7]: 7.67 µM
IC70 [7]: 5.27 µg/mL (≈ 14.5 µM)
IC90 [7]: 10 µg/mL (≈ 27.6 µM)
Activity [8]: 100%
Activity [9]: 98%
Activity [10]: 97%
Activity [11]: 122%
Activity [12]: 100%
Activity [13]: 95%
Activity [14]: 98%
Activity [15]: 98%
Activity [16]: 95%
Activity [17]: 97%
Activity [18]: 113%
Activity [19]: 96%
Activity [20]: 106%
Activity [21]: 104%
Activity [22]: 103%
Activity [23]: 76%
Activity [24]: 111%
Activity [25]: 101%
Activity [26]: 95%
Activity [27]: 104%
Activity [28]: 108%
Activity [29]: 146%
Activity [30]: 115%
Activity [31]: 97%
Activity [32]: 97%
Activity [33]: 117%
Activity [34]: 87%
Activity [35]: 88%
Activity [36]: 86%
Activity [37]: 59%
Activity [38]: 115%
Activity [39]: 84%
Activity [40]: 43%
Activity [41]: 68%
Activity [42]: 90%
Activity [43]: 18%
Activity [44]: 46%
Activity [45]: 7%
Activity [46]: 4%
Activity [47]: 1%
Activity [48]: 4%
Activity [49]: 1%
Activity [50]: 5%
Activity [51]: 39%
Activity [52]: 6%
Activity [53]: 12%
Activity [54]: 9%
Activity [55]: 12%
Activity [56]: 9%
